We go through nine compounds from ChEMBL document CHEMBL3352721, “Identification, optimization, and pharmacology of acylurea GHS-R1a inverse agonists” (J Med Chem, 2014).

Converted amounts (≈) assume the structure as drawn.

The target in the first data set is Growth hormone secretagogue receptor type 1 (Homo sapiens, UniProt Q92847). The experiment in a line: Displacement of [125I]human ghrelin from human GHS-R1a expressed in HEK cell membranes after 60 mins by gamma counting method.
Chain of Growth hormone secretagogue receptor type 1 (Q92847 whole entry): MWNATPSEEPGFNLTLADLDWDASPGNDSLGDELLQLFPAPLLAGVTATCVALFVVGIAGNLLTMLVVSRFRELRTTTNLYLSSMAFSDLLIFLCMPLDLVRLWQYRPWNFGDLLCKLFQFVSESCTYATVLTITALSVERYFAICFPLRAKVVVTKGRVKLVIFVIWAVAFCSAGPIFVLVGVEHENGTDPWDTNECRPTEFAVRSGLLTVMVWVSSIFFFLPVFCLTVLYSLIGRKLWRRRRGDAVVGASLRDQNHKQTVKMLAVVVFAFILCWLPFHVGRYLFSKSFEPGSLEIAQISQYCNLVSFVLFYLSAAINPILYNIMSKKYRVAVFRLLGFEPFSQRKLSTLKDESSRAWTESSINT
Details: not given
Also noted: species or system HEK293.
What is called IC50 is the concentration at which inhibition is half-maximal. A lower IC50 goes with greater potency in that assay. `CCN(CC)CCCS(=O)(=O)c1ccc2nc(NC(=O)NC(=O)c3cc(-n4cccn4)ccc3Cl)sc2c1` returned an IC50 of 3.9 nM.
Compound `CN1CCC(S(=O)(=O)c2ccc3nc(NC(=O)NC(=O)c4ccccc4Cl)sc3c2)CC1` had an IC50 of 65 nM.
On the same count and under the same terms, under `CCN(CC)CCCS(=O)(=O)c1ccc2nc(NC(=O)NC(=O)c3cc(N4CCOCC4)ccc3Cl)sc2c1` stands 2.9 nM; under `CS(=O)(=O)c1ccc2nc(NC(=O)NC(=O)c3ccccc3Cl)oc2c1`, more than 10000 nM; under `CN1CCCN(CCCS(=O)(=O)c2ccc3nc(NC(=O)NC(=O)c4ccccc4Cl)sc3c2)CC1`, 4.2 nM.
The compound `CS(=O)(=O)c1ccc2nc(NC(=O)NC(=O)c3ccccc3Cl)sc2c1` came in with an IC50 of 120 nM.
Still for that read-out and setting: next, `CN1CCC(S(=O)(=O)c2ccc3nc(NC(=O)NC(=O)c4cc(-n5cccn5)ccc4Cl)sc3c2)CC1`: 15 nM; `CN1CCN(CCCS(=O)(=O)c2ccc3nc(NC(=O)NC(=O)c4cc(C5CC5)ccc4Cl)sc3c2)CC1`: 0.33 nM; `CN1CCN(CCCS(=O)(=O)c2ccc3nc(NC(=O)NC(=O)c4cc(-n5cccc5)ccc4Cl)sc3c2)CC1`: 0.15 nM.

System in the next data set: not listed separately
In words: Ratio of drug level in homogenized brain to plasma in Han-Wistar rat measured 1 hr after iv bolus then iv infusion by LC-MS/MS method. It counts as ADME, organism-based. The following applies: read-out: BPR. The essentials:
(§1)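 Brain:plasma ratio in homogenized brain 1 h after IV bolus followed by IV infusion. The free ratio used free fractions measured in plasma and brain (brain slice method or brain homogenate).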
As to `CCN(CC)CCCS(=O)(=O)c1ccc2nc(NC(=O)NC(=O)c3cc(N4CCOCC4)ccc3Cl)sc2c1`, the Kp at 1 h was less than 0.01.
The same measure, in the same setting: next, `CN1CCN(CCCS(=O)(=O)c2ccc3nc(NC(=O)NC(=O)c4cc(C5CC5)ccc4Cl)sc3c2)CC1`: 0.18.

In another data set the test system is MDR1. The experiment in a line: Apparent permeability in MDCK cells expressing MDR1 at 10 uM assessed as apical to basolateral side transport. The format is ADME, cell-based, Canis lupus familiaris. The conditions noted are these: dog. The method, boiled down:
(§2)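 MDCK-MDR1 monolayers incubated with compound at 10 µM; permeability measured in both A→B and B→A directions, giving Papp A-B (x10^6 cm/s) and the efflux ratio.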
Usually Papp A→B stands for how fast a substance crosses the layer from the apical side. Take `CCN(CC)CCCS(=O)(=O)c1ccc2nc(NC(=O)NC(=O)c3cc(-n4cccn4)ccc3Cl)sc2c1`: the Papp A→B at 10 µM was 0.71 ×10⁻⁶ cm/s.
On the same count and under the same terms, under `CN1CCC(S(=O)(=O)c2ccc3nc(NC(=O)NC(=O)c4ccccc4Cl)sc3c2)CC1` stands 17 ×10⁻⁶ cm/s; under `CCN(CC)CCCS(=O)(=O)c1ccc2nc(NC(=O)NC(=O)c3cc(N4CCOCC4)ccc3Cl)sc2c1`, 3.3 ×10⁻⁶ cm/s.
In the case of `CN1CCCN(CCCS(=O)(=O)c2ccc3nc(NC(=O)NC(=O)c4ccccc4Cl)sc3c2)CC1`, the Papp A→B at 10 µM was found to be 0.7 ×10⁻⁶ cm/s.
Same read-out and setting: next, `CN1CCC(S(=O)(=O)c2ccc3nc(NC(=O)NC(=O)c4cc(-n5cccn5)ccc4Cl)sc3c2)CC1`: 3.9 ×10⁻⁶ cm/s; `CN1CCN(CCCS(=O)(=O)c2ccc3nc(NC(=O)NC(=O)c4cc(C5CC5)ccc4Cl)sc3c2)CC1`: 2 ×10⁻⁶ cm/s.
Still for that read-out and setting: next, `CN1CCN(CCCS(=O)(=O)c2ccc3nc(NC(=O)NC(=O)c4cc(-n5cccc5)ccc4Cl)sc3c2)CC1`: 0.37 ×10⁻⁶ cm/s.

System in a further data set: not listed separately
In words: Lipophilicity, logD of the compound. The format is physicochemical. The following applies: octanol/water.
As a reminder, the logD is lipophilicity at a set pH, counting ionised and neutral species. A high value points to higher lipophilicity. The compound `CCN(CC)CCCS(=O)(=O)c1ccc2nc(NC(=O)NC(=O)c3cc(-n4cccn4)ccc3Cl)sc2c1` showed a logD of 2.1.
Same read-out and setting: under `CN1CCC(S(=O)(=O)c2ccc3nc(NC(=O)NC(=O)c4ccccc4Cl)sc3c2)CC1` stands 2.2; under `CCN(CC)CCCS(=O)(=O)c1ccc2nc(NC(=O)NC(=O)c3cc(N4CCOCC4)ccc3Cl)sc2c1`, 1.8.
For the compound `CS(=O)(=O)c1ccc2nc(NC(=O)NC(=O)c3ccccc3Cl)oc2c1`, the logD came to 1.1.
Turning to `CN1CCCN(CCCS(=O)(=O)c2ccc3nc(NC(=O)NC(=O)c4ccccc4Cl)sc3c2)CC1`, the logD came out at 1.
The same measure, in the same setting: under `CS(=O)(=O)c1ccc2nc(NC(=O)NC(=O)c3ccccc3Cl)sc2c1` stands 2.5; under `CN1CCC(S(=O)(=O)c2ccc3nc(NC(=O)NC(=O)c4cc(-n5cccn5)ccc4Cl)sc3c2)CC1`, 2.5.
Same read-out and setting: under `CN1CCN(CCCS(=O)(=O)c2ccc3nc(NC(=O)NC(=O)c4cc(C5CC5)ccc4Cl)sc3c2)CC1` stands 2.9.
Same read-out and setting: next, `CN1CCN(CCCS(=O)(=O)c2ccc3nc(NC(=O)NC(=O)c4cc(-n5cccc5)ccc4Cl)sc3c2)CC1`: 2.6.

System in the next data set: not listed separately
The experiment in a line: Ratio of free drug level in homogenized brain to plasma in Han-Wistar rat measured 1 hr after iv bolus then iv infusion by LC-MS/MS method. It counts as ADME, organism-based. The conditions noted are these: read-out: BPR. The essentials: as §1
On to `CN1CCN(CCCS(=O)(=O)c2ccc3nc(NC(=O)NC(=O)c4cc(C5CC5)ccc4Cl)sc3c2)CC1`, for which the Kp uu at 1 h came out at 1.2.

System in the next data set: not listed separately
The experiment in a line: Cmax in CD1 mouse at 2 mg/kg, po by LC-MS/MS method. The format is ADME, organism-based. Also noted: dose 2 mg/kg, route oral. The conditions noted are these: in vivo. The method, boiled down:
(§3)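 Oral gavage in male HW rats, beagle dogs or CD-1 mice, vehicle Pluronic F127 in water. EDTA plasma was collected over 24 h and quantified by LC/MS/MS after acetonitrile precipitation. Cmax and bioavailability were obtained by non-compartmental analysis against IV data.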
What is called Cmax is the peak of the concentration-time curve. Compound `CN1CCC(S(=O)(=O)c2ccc3nc(NC(=O)NC(=O)c4cc(-n5cccn5)ccc4Cl)sc3c2)CC1` returned a Cmax of 1500 nM.

System in another data set: not listed separately
The experiment in a line: Aqueous solubility at pH 7.4 under thermodynamic conditions. The format is physicochemical. The following applies: buffer, read-out: Therm_solubility. The method, boiled down: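 Thermodynamic solubility measured from solid samples in aqueous medium at pH 7.4.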
In the case of `CN1CCC(S(=O)(=O)c2ccc3nc(NC(=O)NC(=O)c4ccccc4Cl)sc3c2)CC1`, the solubility thermodynamic came out at 69 µM (≈ 34 µg/mL).
The same measure, in the same setting: under `CS(=O)(=O)c1ccc2nc(NC(=O)NC(=O)c3ccccc3Cl)oc2c1` stands 72 µM (≈ 28.4 µg/mL); under `CN1CCCN(CCCS(=O)(=O)c2ccc3nc(NC(=O)NC(=O)c4ccccc4Cl)sc3c2)CC1`, 340 µM (≈ 187 µg/mL).
The same measure, in the same setting: under `CS(=O)(=O)c1ccc2nc(NC(=O)NC(=O)c3ccccc3Cl)sc2c1` stands less than 0.47 µM.

A further data set concerns MDR1. The experiment in a line: Efflux ratio in MDCK cells expressing MDR1 at 10 uM. The format is ADME, cell-based, Canis lupus familiaris. The following applies: dog. The method, boiled down:
as §2
By efflux ratio is commonly meant the permeability from basolateral to apical divided by that in the opposite direction, in the common usage. Regarding `CCN(CC)CCCS(=O)(=O)c1ccc2nc(NC(=O)NC(=O)c3cc(-n4cccn4)ccc3Cl)sc2c1`, the efflux ratio at 10 µM was 12.
Same read-out and setting: under `CN1CCC(S(=O)(=O)c2ccc3nc(NC(=O)NC(=O)c4ccccc4Cl)sc3c2)CC1` stands 0.9; under `CCN(CC)CCCS(=O)(=O)c1ccc2nc(NC(=O)NC(=O)c3cc(N4CCOCC4)ccc3Cl)sc2c1`, 5.5; under `CN1CCCN(CCCS(=O)(=O)c2ccc3nc(NC(=O)NC(=O)c4ccccc4Cl)sc3c2)CC1`, 41.
For `CN1CCC(S(=O)(=O)c2ccc3nc(NC(=O)NC(=O)c4cc(-n5cccn5)ccc4Cl)sc3c2)CC1`, the efflux ratio at 10 µM is 2.5.
Same read-out and setting: next, `CN1CCN(CCCS(=O)(=O)c2ccc3nc(NC(=O)NC(=O)c4cc(C5CC5)ccc4Cl)sc3c2)CC1`: 9.1.
Same read-out and setting: under `CN1CCN(CCCS(=O)(=O)c2ccc3nc(NC(=O)NC(=O)c4cc(-n5cccc5)ccc4Cl)sc3c2)CC1` stands 38.

System in a further data set: not listed separately
In words: Cmax in Han-Wistar rat at 2 mg/kg, po by LC-MS/MS method. It counts as ADME, organism-based. Also noted: dose 2 mg/kg, route oral. The conditions noted are these: in vivo. The method, boiled down:
as §3
In the case of `CCN(CC)CCCS(=O)(=O)c1ccc2nc(NC(=O)NC(=O)c3cc(-n4cccn4)ccc3Cl)sc2c1`, the concentration peaked (Cmax) at 1600 nM.
Still for that read-out and setting: next, `CCN(CC)CCCS(=O)(=O)c1ccc2nc(NC(=O)NC(=O)c3cc(N4CCOCC4)ccc3Cl)sc2c1`: 9400 nM.
On the same count and under the same terms, next, `CN1CCN(CCCS(=O)(=O)c2ccc3nc(NC(=O)NC(=O)c4cc(C5CC5)ccc4Cl)sc3c2)CC1`: 1400 nM; `CN1CCN(CCCS(=O)(=O)c2ccc3nc(NC(=O)NC(=O)c4cc(-n5cccc5)ccc4Cl)sc3c2)CC1`: 580 nM.
